# High-throughput results (PubChem)
# This is a sample that favours compounds with a hit; in the whole collection about 2.3% have one here.
# TRPC4 inh: inhibitors of mouse TRPC4 channel, primary screen, Fluo4 calcium, HEK293 TRPC4beta/mu-opioid cells | DAMGO-evoked Fluo4 calcium flux; hits give low values | B-score at 10 µM | 300,000 tested, 0.39% active | AID 2247, 2010;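 active means B-score over 3 SD under the library average, no early fluorescence shift, positive overall ratio signal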
#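 Assay system: TRPC4beta/mu-opioid receptor HEK293 cell line; compound dosing: single concentration per test compound; detection: Fluo4 Ca2+ flux fluorescence; evaluation: per-well B score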
# FID counter: compounds displacing fluorescent DNA intercalator, primary screen, artefact control for HCV NS3 helicase inhibitor project, biochemical, FID fluorescence; DNA fluorescent intercalator displacement; inhibition, % at 7.9 µM; 290,000 tested, 0.17% active; AID 1845, 2009; in the data active means inhibition above about 37%;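 further: 0% = vehicle and 100% = reference compound; higher means more ethidium bromide displaced from hairpin DNA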
# TRPC6 inhibitor: mouse TRPC6 channel inhibitors, primary screen, cell-based, HEK293, membrane potential dye; B-score at 10 µM; 310,000 tested, 1.1% active; Short transient receptor potential channel 6 (Mus musculus), Q61143; ACh-evoked depolarization; hits give low values;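 active means B-score under library mean minus 3 SD, initial fluorescence not abnormally high, positive integrated signal ratio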;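 further: B-score derived from integrated fluorescence ratio over the kinetic read; more negative B-score means stronger inhibition of depolarization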
# TRPC4 PAM: positive allosteric modulators of TRPC4, primary screen, cell-based, mouse TRPC4beta, HEK293 mu-opioid, Fluo-4 calcium; B-score at 10 µM; Short transient receptor potential channel 4 (Mus musculus), Q9QUQ5; 310,000 tested, 0.42% active; DAMGO EC20, Fluo-4 Ca2+ flux; hits give high values; AID 2227, 2009;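 active means B-score of calcium response area above 5 SD of library B-scores, with initial fluorescence ratio within 5 SD of library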;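 further: B-score of integrated fluorescence ratio over time as area under calcium response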
# TRPC6 act: mouse TRPC6 channel activators, primary screen, cell-based, HEK293, membrane potential dye | HEK293-TRPC6 membrane potential dye fluorescence; hits give high values | B-score at 10 µM | 310,000 tested, 0.13% active;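 active means B-score of the integrated fluorescence ratio above library mean plus 3 SD, and starting fluorescence ratio within library mean plus 5 SD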;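 further: higher score means more depolarization so channel activation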
# TRPC4 act: activators of mouse TRPC4 channel, primary screen, Fluo4 calcium, HEK293 TRPC4beta/mu-opioid cells; 310,000 tested, 0.49% active; Fluo4 calcium fluorescence; hits give high values; Short transient receptor potential channel 4 (Mus musculus), Q9QUQ5; AID 2237, 2010; B-score at 10 µM;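 active means B-score above 5 SD of library B-scores, and initial fluorescence ratio not above library mean plus 5 SD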;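 further: positive B-score marks a calcium rise read as TRPC4 activation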
#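 Material: TRPC4beta and mu-opioid receptor HEK293 stable cells | Incubation: 45 min room-temperature Fluo4 loading, 110 s read | Detection: Kinetic Fluo4 calcium fluorescence | Measure: Integrated baseline-normalised fluorescence ratio, converted to per-well B score | Benchmarks: Low control buffer alone, high control maximal DAMGO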
# Starred values were filed as active, the others as inactive; i = inactive; / = no result shown.
SMILES,TRPC4 inh,FID counter,TRPC6 inhibitor,TRPC4 PAM,TRPC6 act,TRPC4 act
Cc1ccc2ccc(C(Nc3ccccn3)c3ccccc3)c(O)c2n1 (configuration not stated),i,-8.1,i,i,i,i
CCCn1c(=O)c2ccccc2n2c(SCCOc3ccc(C)cc3)nnc12,-6*,-2.5,i,i,i,i
CC(=O)Nc1ccc(N=c2cc([N+](=O)[O-])cc(Cl)n2O)cc1,i,-2.0,i,i,i,i
COc1ccc(N2CCN(c3cc(C)c4ccc(O)cc4n3)CC2)cc1,i,-3.2,i,i,i,i
CCCC(NS(=O)(=O)c1ccc(-c2ccc(=O)[nH]n2)s1)c1cccs1 (configuration not stated),i,-35.8,i,i,i,i
C#CCOCCOCCOCCNc1nc(N2CCN(C(=O)C([C@@H](C)CC)n3cc(C(N)CC(C)C)nn3)CC2)nc(N2CCN(C(=O)[C@H](CCC(=O)O)n3cc(C(N)Cc4ccc(O)cc4)nn3)CC2)n1 (some centres not stated),i,15.6,i,i,i,i
Cc1ccc(-n2c(C)cc(C)c(C#N)c2=O)cc1Cl,-6*,-17.0,i,i,i,45*
COC(=O)c1ccc(/C=N/N2CCN(Cc3ccc(C)cc3C)CC2)cc1,i,-3.0,i,16*,i,i
CCCN1CCN(CCCNC(=O)c2ccc(CS(=O)c3ccccc3C)o2)CC1 (configuration not stated),i,3.8,i,i,i,i
COCc1cc(C)nc(SCC(=O)Nc2ccc(N3CCOCC3)cc2)c1C#N,i,-19.4,i,i,i,i
Cc1cc(Cl)c(OCCOCCN2CCNCC2)c(Cl)c1,i,/,i,i,i,62*
COc1cccc(-c2nc(CS(=O)(=O)CC(=O)NCCCN3CC(C)CC(C)C3)c(C)o2)c1 (configuration not stated),i,28.5,i,i,i,65*
O=C(c1sc2ccccc2c1Cl)N(Cc1cccs1)C1CCS(=O)(=O)C1 (configuration not stated),i,-25.2,i,i,i,120*
O=S(=O)(c1ccc(Cl)cc1)N1CCN(C2CCN(Cc3ccccc3)CC2)CC1,i,9.4,i,i,i,i
COc1ccc(C(=O)NC(=S)NNC(=O)c2c(-c3ccccc3)noc2C)cc1OC,i,-21.3,i,i,i,85*
O=C(O)CSc1nnc(-c2ccco2)o1,i,1.4,i,i,i,i
O=C(CCCN1CCOCC1)c1ccc2c(c1)OCCO2,i,7.8,i,i,i,i
Cc1nn(C(C)C(=O)N2CCCC2)c(=O)c2nn(-c3ccccc3)c(C)c12 (configuration not stated),i,-25.9,i,i,i,i
O=C(Cn1ncc2c3ccccc3n(Cc3ccccc3)c2c1=O)NCc1ccco1,i,-4.4,i,i,i,i
O=C(NCCNC(=O)c1ccc(Cl)cc1Cl)c1cnccn1,i,-5.7,i,i,i,i
O=S(=O)(c1ccccc1)N1CCN(C/C=C/c2ccccc2)CC1,-6*,-16.9,i,i,i,i
Cc1nn(C(=O)c2ccco2)c(C)c1Sc1ccccc1,i,-3.2,i,i,i,i
CC(C)CN(C(=O)COC(=O)CCC(=O)c1ccc(Cl)cc1)c1c(N)n(Cc2ccccc2)c(=O)[nH]c1=O,i,/,i,114*,i,i
O=C(Cc1cccs1)N1CCC(c2nc3c(nnn3Cc3ccccc3Cl)c(=O)[nH]2)CC1,i,-37.3,i,i,i,i
NC(=O)C(c1cccc(Cl)c1)c1ncc(C(F)(F)F)cc1Cl (configuration not stated),i,-16.8,i,15*,i,i
Cc1noc(C)c1S(=O)(=O)N1CCC(C(=O)NCCCN2CC(C)CC(C)C2)CC1 (configuration not stated),i,1.6,i,i,i,111*
Cc1onc(-c2ccccc2)c1C(=O)NNC(=S)NC(=O)/C=C/c1cccs1,i,-2.9,i,i,i,52*
